Laboratory results reported in ChEMBL document CHEMBL4689842, “EUbOPEN Chemogenomics Library wave 1” (2021).

Tested on: Fibroblast
Experiment: Multiplex assay against human fibroblast
Assay type: toxicity, cell-based
Summary of the method: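 With compound added, live cells were imaged on a CQ1 microscope at 37°C and 5% CO2; staining with Hoechst33342, BioTracker Green Microtubule Cytoskeleton Dye, MitoTracker Red and Annexin V Alexa Fluor 680 had been done at seeding. The CellPathfinder machine-learning gating scheme split cells into Hoechst high-intensity objects or normal cells, normal cells into healthy, pyknosed or fragmented nuclei, and pyknosed cells into mitotic or apoptotic. The tubulin, mitochondrial-mass and membrane-permeability phenotypes are per cents of healthy-nucleus cells.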

[1] = 12 h, 1 µM, compound concentration 1 uM, replicate 1
[2] = 12 h, 1 µM, compound concentration 1 uM, replicate 2
[3] = 12 h, 10 µM, compound concentration 10 uM, replicate 1
[4] = 12 h, 10 µM, compound concentration 10 uM, replicate 2
[5] = 24 h, 1 µM, compound concentration 1 uM, replicate 1
[6] = 24 h, 1 µM, compound concentration 1 uM, replicate 2
[7] = 24 h, 10 µM, compound concentration 10 uM, replicate 1
[8] = 24 h, 10 µM, compound concentration 10 uM, replicate 2
[9] = 48 h, 1 µM, compound concentration 1 uM, replicate 1
[10] = 48 h, 1 µM, compound concentration 1 uM, replicate 2
[11] = 48 h, 10 µM, compound concentration 10 uM, replicate 1
[12] = 48 h, 10 µM, compound concentration 10 uM, replicate 2

Q: With `CCOc1cc2ncc(C#N)c(Nc3ccc(OCc4ccccn4)c(Cl)c3)c2cc1NC(=O)/C=C/CN(C)C` [NERATINIB] as the compound, how does the “Population Apoptotic (%)” value [1] read?
A: 55%

Q: And the “Population Fragmented Nuclei (%)” value [1]?
A: 21%

Q: What about the “Population Healthy Nuclei (%)” value [1] of the same compound?
A: 37%

Q: What about the “Population Hoechst High Intensity Objects (%)” value [1] of the same compound?
A: 14%

Q: What about the “Population Membrane Permeable-Phenotype (%)” value [1] of the same compound?
A: 25%

Q: What about the “Population Mitochondria Different-Phenotype (%)” value [1] of the same compound?
A: 13%

Q: And the “Population Mitotic Cells (%)” value [1]?
A: 44%

Q: And the “Population Normal (%)” value [1]?
A: 85%

Q: What about the “Population Pyknosed Nuclei (%)” value [1] of the same compound?
A: 41%

Q: What about the “Population Tubulin-Different-Phenotype (%)” value [1] of the same compound?
A: 58%

Q: What about the “Total Cell Count” value [1] of the same compound?
A: 134

Q: What about the “Population Apoptotic (%)” value [2] of the same compound?
A: 11%

Q: What about the “Population Fragmented Nuclei (%)” value [2] of the same compound?
A: 9%

Q: What about the “Population Healthy Nuclei (%)” value [2] of the same compound?
A: 82%

Q: And the “Population Hoechst High Intensity Objects (%)” value [2]?
A: 8%

Q: What about the “Population Membrane Permeable-Phenotype (%)” value [2] of the same compound?
A: 4%

Q: And the “Population Mitochondria Different-Phenotype (%)” value [2]?
A: 18%

Q: And the “Population Mitotic Cells (%)” value [2]?
A: 88%

Q: What about the “Population Normal (%)” value [2] of the same compound?
A: 91%

Q: And the “Population Pyknosed Nuclei (%)” value [2]?
A: 9%

Q: And the “Population Tubulin-Different-Phenotype (%)” value [2]?
A: 15%

Q: What about the “Total Cell Count” value [2] of the same compound?
A: 64

Q: What about the “Population Apoptotic (%)” value [3] of the same compound?
A: 45%

Q: And the “Population Fragmented Nuclei (%)” value [3]?
A: 25%

Q: And the “Population Healthy Nuclei (%)” value [3]?
A: 44%

Q: And the “Population Hoechst High Intensity Objects (%)” value [3]?
A: 34%

Q: What about the “Population Membrane Permeable-Phenotype (%)” value [3] of the same compound?
A: 7%

Q: What about the “Population Mitochondria Different-Phenotype (%)” value [3] of the same compound?
A: 1%

Q: What about the “Population Mitotic Cells (%)” value [3] of the same compound?
A: 54%

Q: What about the “Population Normal (%)” value [3] of the same compound?
A: 65%

Q: What about the “Population Pyknosed Nuclei (%)” value [3] of the same compound?
A: 30%

Q: What about the “Population Tubulin-Different-Phenotype (%)” value [3] of the same compound?
A: 13%

Q: And the “Total Cell Count” value [3]?
A: 621

Q: And the “Population Apoptotic (%)” value [4]?
A: 12%

Q: What about the “Population Fragmented Nuclei (%)” value [4] of the same compound?
A: 35%

Q: What about the “Population Healthy Nuclei (%)” value [4] of the same compound?
A: 50%

Q: What about the “Population Hoechst High Intensity Objects (%)” value [4] of the same compound?
A: 27%

Q: And the “Population Mitochondria Different-Phenotype (%)” value [4]?
A: 16%

Q: And the “Population Mitotic Cells (%)” value [4]?
A: 87%

Q: What about the “Population Normal (%)” value [4] of the same compound?
A: 72%

Q: What about the “Population Pyknosed Nuclei (%)” value [4] of the same compound?
A: 13%

Q: What about the “Population Tubulin-Different-Phenotype (%)” value [4] of the same compound?
A: 42%

Q: And the “Total Cell Count” value [4]?
A: 109

Q: What about the “Population Apoptotic (%)” value [5] of the same compound?
A: 64%

Q: What about the “Population Fragmented Nuclei (%)” value [5] of the same compound?
A: 21%

Q: And the “Population Healthy Nuclei (%)” value [5]?
A: 40%

Q: What about the “Population Hoechst High Intensity Objects (%)” value [5] of the same compound?
A: 18%

Q: And the “Population Membrane Permeable-Phenotype (%)” value [5]?
A: 32%

Q: What about the “Population Mitochondria Different-Phenotype (%)” value [5] of the same compound?
A: 11%

Q: What about the “Population Mitotic Cells (%)” value [5] of the same compound?
A: 35%

Q: What about the “Population Normal (%)” value [5] of the same compound?
A: 81%

Q: And the “Population Pyknosed Nuclei (%)” value [5]?
A: 37%

Q: What about the “Population Tubulin-Different-Phenotype (%)” value [5] of the same compound?
A: 53%

Q: What about the “Total Cell Count” value [5] of the same compound?
A: 129

Q: What about the “Population Apoptotic (%)” value [6] of the same compound?
A: 23%

Q: And the “Population Fragmented Nuclei (%)” value [6]?
A: 9%

Q: What about the “Population Healthy Nuclei (%)” value [6] of the same compound?
A: 76%

Q: And the “Population Hoechst High Intensity Objects (%)” value [6]?
A: 5%

Q: What about the “Population Membrane Permeable-Phenotype (%)” value [6] of the same compound?
A: 5%

Q: And the “Population Mitochondria Different-Phenotype (%)” value [6]?
A: 6%

Q: What about the “Population Mitotic Cells (%)” value [6] of the same compound?
A: 76%

Q: What about the “Population Normal (%)” value [6] of the same compound?
A: 94%

Q: What about the “Population Pyknosed Nuclei (%)” value [6] of the same compound?
A: 14%

Q: What about the “Population Tubulin-Different-Phenotype (%)” value [6] of the same compound?
A: 11%

Q: What about the “Total Cell Count” value [6] of the same compound?
A: 73

Q: And the “Population Apoptotic (%)” value [7]?
A: 52%

Q: What about the “Population Fragmented Nuclei (%)” value [7] of the same compound?
A: 25%

Q: And the “Population Healthy Nuclei (%)” value [7]?
A: 48%

Q: What about the “Population Hoechst High Intensity Objects (%)” value [7] of the same compound?
A: 39%

Q: And the “Population Membrane Permeable-Phenotype (%)” value [7]?
A: 3%

Q: And the “Population Mitochondria Different-Phenotype (%)” value [7]?
A: 3%

Q: And the “Population Mitotic Cells (%)” value [7]?
A: 47%

Q: And the “Population Normal (%)” value [7]?
A: 60%

Q: What about the “Population Pyknosed Nuclei (%)” value [7] of the same compound?
A: 26%

Q: And the “Population Tubulin-Different-Phenotype (%)” value [7]?
A: 15%

Q: And the “Total Cell Count” value [7]?
A: 651

Q: What about the “Population Apoptotic (%)” value [8] of the same compound?
A: 12%

Q: And the “Population Fragmented Nuclei (%)” value [8]?
A: 36%

Q: And the “Population Healthy Nuclei (%)” value [8]?
A: 49%

Q: And the “Population Hoechst High Intensity Objects (%)” value [8]?
A: 26%

Q: And the “Population Membrane Permeable-Phenotype (%)” value [8]?
A: 10%

Q: What about the “Population Mitochondria Different-Phenotype (%)” value [8] of the same compound?
A: 14%

Q: What about the “Population Mitotic Cells (%)” value [8] of the same compound?
A: 87%

Q: And the “Population Normal (%)” value [8]?
A: 73%

Q: And the “Population Pyknosed Nuclei (%)” value [8]?
A: 14%

Q: And the “Population Tubulin-Different-Phenotype (%)” value [8]?
A: 34%

Q: What about the “Total Cell Count” value [8] of the same compound?
A: 124

Q: And the “Population Apoptotic (%)” value [9]?
A: 61%

Q: And the “Population Fragmented Nuclei (%)” value [9]?
A: 36%

Q: What about the “Population Healthy Nuclei (%)” value [9] of the same compound?
A: 45%

Q: What about the “Population Hoechst High Intensity Objects (%)” value [9] of the same compound?
A: 18%

Q: What about the “Population Membrane Permeable-Phenotype (%)” value [9] of the same compound?
A: 26%

Q: And the “Population Mitochondria Different-Phenotype (%)” value [9]?
A: 6%

Q: What about the “Population Mitotic Cells (%)” value [9] of the same compound?
A: 38%

Q: And the “Population Normal (%)” value [9]?
A: 81%

Q: What about the “Population Pyknosed Nuclei (%)” value [9] of the same compound?
A: 18%

Q: And the “Population Tubulin-Different-Phenotype (%)” value [9]?
A: 51%

Q: And the “Total Cell Count” value [9]?
A: 122

Q: And the “Population Apoptotic (%)” value [10]?
A: 33%

Q: What about the “Population Fragmented Nuclei (%)” value [10] of the same compound?
A: 20%

Q: What about the “Population Healthy Nuclei (%)” value [10] of the same compound?
A: 76%

Q: What about the “Population Hoechst High Intensity Objects (%)” value [10] of the same compound?
A: 12%

Q: What about the “Population Membrane Permeable-Phenotype (%)” value [10] of the same compound?
A: 9%

Q: And the “Population Mitochondria Different-Phenotype (%)” value [10]?
A: 4%

Q: What about the “Population Mitotic Cells (%)” value [10] of the same compound?
A: 66%

Q: What about the “Population Normal (%)” value [10] of the same compound?
A: 87%

Q: What about the “Population Pyknosed Nuclei (%)” value [10] of the same compound?
A: 2%

Q: What about the “Population Tubulin-Different-Phenotype (%)” value [10] of the same compound?
A: 14%

Q: And the “Total Cell Count” value [10]?
A: 123

Q: And the “Population Apoptotic (%)” value [11]?
A: 55%

Q: And the “Population Fragmented Nuclei (%)” value [11]?
A: 28%

Q: And the “Population Healthy Nuclei (%)” value [11]?
A: 42%

Q: What about the “Population Hoechst High Intensity Objects (%)” value [11] of the same compound?
A: 42%

Q: And the “Population Membrane Permeable-Phenotype (%)” value [11]?
A: 5%

Q: What about the “Population Mitochondria Different-Phenotype (%)” value [11] of the same compound?
A: 4%

Q: What about the “Population Mitotic Cells (%)” value [11] of the same compound?
A: 44%

Q: And the “Population Normal (%)” value [11]?
A: 57%

Q: And the “Population Pyknosed Nuclei (%)” value [11]?
A: 28%

Q: And the “Population Tubulin-Different-Phenotype (%)” value [11]?
A: 11%

Q: What about the “Total Cell Count” value [11] of the same compound?
A: 626

Q: And the “Population Apoptotic (%)” value [12]?
A: 62%

Q: What about the “Population Fragmented Nuclei (%)” value [12] of the same compound?
A: 24%

Q: And the “Population Healthy Nuclei (%)” value [12]?
A: 56%

Q: What about the “Population Hoechst High Intensity Objects (%)” value [12] of the same compound?
A: 48%

Q: What about the “Population Membrane Permeable-Phenotype (%)” value [12] of the same compound?
A: 2%

Q: What about the “Population Mitochondria Different-Phenotype (%)” value [12] of the same compound?
A: 1%

Q: What about the “Population Mitotic Cells (%)” value [12] of the same compound?
A: 37%

Q: And the “Population Normal (%)” value [12]?
A: 51%

Q: And the “Population Pyknosed Nuclei (%)” value [12]?
A: 19%

Q: What about the “Population Tubulin-Different-Phenotype (%)” value [12] of the same compound?
A: 18%

Q: What about the “Total Cell Count” value [12] of the same compound?
A: 814
